These results are taken from ChEMBL document CHEMBL1148917, “Dibenzyl bromophenols with diverse dimerization patterns from the brown alga Leathesia nana” (J Nat Prod, 2004).

Common to all, as to format: functional, cell-based
Experiment [1] concerns A549. The experiment in a line: Cytotoxicity against human A549 cells after 96 hrs by MTT assay. The method, boiled down: (§1)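 Cells grown in RPMI1640 with 10% FBS, penicillin and streptomycin at 37 °C under humidified 5% CO2; seeded at 1200 cells/well and dosed 24 h later. Five concentrations per compound in DMSO (0.1% final), three parallel wells each. After 96 h exposure, MTT conversion to formazan read at 570 nm; IC50 calculated from the readings.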
Background: Formazan colour is commonly taken as a measure of viable cells.

The subject of experiment [2] is HCT-8. The experiment in a line: Cytotoxicity against human HCT8 cells after 96 hrs by MTT assay. The essentials: as §1
The test system of experiment [3] is MCF7. The experiment can be described thus: Cytotoxicity against human MCF7 cells after 96 hrs by MTT assay. The essentials: as §1
Experiment [4] relates to Bel-7402. The experiment in a line: Cytotoxicity against human Bel7402 cells after 96 hrs by MTT assay. The method, boiled down:
as §1

Experiment [5] concerns BGC-823. The experiment in a line: Cytotoxicity against human BGC823 cells after 96 hrs by MTT assay. The essentials:
as §1

Structures are written as SMILES.

As for `COCc1cc(O)c(O)c(Br)c1Cc1cc(O)c(O)c(Br)c1Br`, the IC50 in experiment [1] came out at 5.4 µM; in experiment [2] it was 5.9 µM; in experiment [3] it was 4.6 µM; in experiment [4] it was 0.0074 uM/ml; in experiment [5], 18 µM.
In the same order, the values of `Oc1cc(Cc2cc(O)c(O)c(Br)c2Br)c(Br)c(Br)c1O` are 1.8 µM, 2.2 µM, 2.7 µM, more than 0.0182 uM/ml and 3.8 µM.
On to `CCOCc1cc(O)c(O)c(Br)c1Cc1cc(O)c(O)c(Br)c1Br`, for which the IC50 in experiment [1] was more than 19 µM; in experiment [2], 2.8 µM; in experiment [3], 3.4 µM; in experiment [4] it was 0.0055 uM/ml; in experiment [5], 4.6 µM.
On the same counts, the results for `COCc1c(Br)c(Br)c(O)c(O)c1Cc1cc(O)c(O)c(Br)c1Br` are 2.5 µM, more than 16.8 µM, 2.7 µM, 0.0048 uM/ml and 8.8 µM.
As to `Oc1cc(COCc2cc(O)c(O)c(Br)c2Br)c(Br)c(Br)c1O`, the IC50 was more than 19.5 µM in experiment [1]; 20.7 µM in experiment [2]; 21.4 µM in experiment [3]; more than 0.0019 uM/ml in experiment [4]; 8.6 µM in experiment [5].
